Experimental data from paper PMC6445238 (Drug Design, Development and Therapy, 2019).
Entries after “also recorded” stand apart in the source; their conditions may differ.

Key:
[1] = SAD study, safety and tolerability; type: in vivo, human; conditions: for Abdominal discomfort, number of subjects (%) / Cough, number of subjects (%) / Eye swelling, number of subjects (%) / Face injury, number of subjects (%) / Headache, number of subjects (%) / Hot flush, number of subjects (%) / Hyperbilirubinemia, number of subjects (%) / Hypoesthesia, number of subjects (%) / Influenza, number of subjects (%) / Pain in extremity, number of subjects (%) / Proteinuria, number of subjects (%) / Subjects with any TEAEs, number of subjects (%) / Syncope, number of subjects (%): N=6
In short: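 SAD cohorts were 6 active and 2 placebo healthy males given a single oral dose, with 2 sentinel subjects dosed at least 24 h before the rest. Confinement ran day −1 to day 3, with outpatient visits on days 4 and 7 and follow-up on day 14. Safety covered vital signs, clinical labs, 12-lead ECG, physical exams, and reported or observed AEs, coded with MedDRA 19.1. Counts are subjects with AEs, % of the safety population. Placebo subjects were pooled.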

Single ascending dose = type: in vivo, human
In short: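 After a single oral dose, plasma was sampled predose and at 0.25–72 h, and urine was collected over 0–24 h. Samples were mixed with DMSO and a deuterated internal standard, extracted with methanol, diluted with 0.1% ammonium acetate, and run by UPLC-MS/MS using MRM at m/z 460.1→214.2. Analysis was non-compartmental: t1/2 = 0.693/λz, AUC by linear trapezoidal rule, BLQ values before Cmax set to zero.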

Structure (SMILES): Cc1nn(Cc2ccc(Br)cc2)c(C)c1NC(=O)CSc1ccccc1 [KM-819]
- serious adverse events (SAEs) ([1]; SAD): no serious adverse events
- bilirubin levels ([1]; SAD, 10 mg and 30 mg cohorts, day 2, normal on day 7): increasing trend of bilirubin levels
- Abdominal discomfort, number of subjects (%) ([1]; single 10 mg, young): 0
- Cough, number of subjects (%) ([1]; single 10 mg, young): 0
- Eye swelling, number of subjects (%) ([1]; single 10 mg, young): 0
- Face injury, number of subjects (%) ([1]; single 10 mg, young): 0
- Headache, number of subjects (%) ([1]; single 10 mg, young): 0
- Hot flush, number of subjects (%) ([1]; single 10 mg, young): 0
- Hyperbilirubinemia, number of subjects (%) ([1]; single 10 mg, young): 2 (33.3)
- Hypoesthesia, number of subjects (%) ([1]; single 10 mg, young): 0
- Influenza, number of subjects (%) ([1]; single 10 mg, young): 0
- Pain in extremity, number of subjects (%) ([1]; single 10 mg, young): 0
- Proteinuria, number of subjects (%) ([1]; single 10 mg, young): 0
- Subjects with any TEAEs, number of subjects (%) ([1]; single 10 mg, young): 2 (33.3)
- Syncope, number of subjects (%) ([1]; single 10 mg, young): 0
- Abdominal discomfort, number of subjects (%) ([1]; single 30 mg, young): 0
- Cough, number of subjects (%) ([1]; single 30 mg, young): 0
- Eye swelling, number of subjects (%) ([1]; single 30 mg, young): 0
- Face injury, number of subjects (%) ([1]; single 30 mg, young): 0
- Headache, number of subjects (%) ([1]; single 30 mg, young): 0
- Hot flush, number of subjects (%) ([1]; single 30 mg, young): 0
- Hyperbilirubinemia, number of subjects (%) ([1]; single 30 mg, young): 0
- Hypoesthesia, number of subjects (%) ([1]; single 30 mg, young): 0
- Influenza, number of subjects (%) ([1]; single 30 mg, young): 0
- Pain in extremity, number of subjects (%) ([1]; single 30 mg, young): 1 (16.7)
- Proteinuria, number of subjects (%) ([1]; single 30 mg, young): 0
- Subjects with any TEAEs, number of subjects (%) ([1]; single 30 mg, young): 2 (33.3)
- Syncope, number of subjects (%) ([1]; single 30 mg, young): 1 (16.7)
- Abdominal discomfort, number of subjects (%) ([1]; single 100 mg, young): 0
- Cough, number of subjects (%) ([1]; single 100 mg, young): 0
- Eye swelling, number of subjects (%) ([1]; single 100 mg, young): 0
- Face injury, number of subjects (%) ([1]; single 100 mg, young): 0
- Headache, number of subjects (%) ([1]; single 100 mg, young): 0
- Hot flush, number of subjects (%) ([1]; single 100 mg, young): 0
- Hyperbilirubinemia, number of subjects (%) ([1]; single 100 mg, young): 1 (16.7)
- Hypoesthesia, number of subjects (%) ([1]; single 100 mg, young): 1 (16.7)
- Influenza, number of subjects (%) ([1]; single 100 mg, young): 0
- Pain in extremity, number of subjects (%) ([1]; single 100 mg, young): 0
- Proteinuria, number of subjects (%) ([1]; single 100 mg, young): 1 (16.7)
- Subjects with any TEAEs, number of subjects (%) ([1]; single 100 mg, young): 2 (33.3)
- Syncope, number of subjects (%) ([1]; single 100 mg, young): 0
- Abdominal discomfort, number of subjects (%) ([1]; single 200 mg, elderly): 0
- Cough, number of subjects (%) ([1]; single 200 mg, elderly): 0
- Eye swelling, number of subjects (%) ([1]; single 200 mg, elderly): 0
- Face injury, number of subjects (%) ([1]; single 200 mg, elderly): 1 (16.7)
- Headache, number of subjects (%) ([1]; single 200 mg, elderly): 2 (33.3)
- Hot flush, number of subjects (%) ([1]; single 200 mg, elderly): 1 (16.7)
- Hyperbilirubinemia, number of subjects (%) ([1]; single 200 mg, elderly): 0
- Hypoesthesia, number of subjects (%) ([1]; single 200 mg, elderly): 0
- Influenza, number of subjects (%) ([1]; single 200 mg, elderly): 0
- Pain in extremity, number of subjects (%) ([1]; single 200 mg, elderly): 0
- Proteinuria, number of subjects (%) ([1]; single 200 mg, elderly): 0
- Subjects with any TEAEs, number of subjects (%) ([1]; single 200 mg, elderly): 2 (33.3)
- Syncope, number of subjects (%) ([1]; single 200 mg, elderly): 0
- Abdominal discomfort, number of subjects (%) ([1]; single 200 mg, young): 1 (16.7)
- Cough, number of subjects (%) ([1]; single 200 mg, young): 0
- Eye swelling, number of subjects (%) ([1]; single 200 mg, young): 0
- Face injury, number of subjects (%) ([1]; single 200 mg, young): 0
- Headache, number of subjects (%) ([1]; single 200 mg, young): 0
- Hot flush, number of subjects (%) ([1]; single 200 mg, young): 0
- Hyperbilirubinemia, number of subjects (%) ([1]; single 200 mg, young): 0
- Hypoesthesia, number of subjects (%) ([1]; single 200 mg, young): 0
- Influenza, number of subjects (%) ([1]; single 200 mg, young): 0
- Pain in extremity, number of subjects (%) ([1]; single 200 mg, young): 0
- Proteinuria, number of subjects (%) ([1]; single 200 mg, young): 0
- Subjects with any TEAEs, number of subjects (%) ([1]; single 200 mg, young): 1 (16.7)
- Syncope, number of subjects (%) ([1]; single 200 mg, young): 0
- Abdominal discomfort, number of subjects (%) ([1]; single 400 mg, young): 0
- Cough, number of subjects (%) ([1]; single 400 mg, young): 0
- Eye swelling, number of subjects (%) ([1]; single 400 mg, young): 0
- Face injury, number of subjects (%) ([1]; single 400 mg, young): 0
- Headache, number of subjects (%) ([1]; single 400 mg, young): 0
- Hot flush, number of subjects (%) ([1]; single 400 mg, young): 0
- Hyperbilirubinemia, number of subjects (%) ([1]; single 400 mg, young): 0
- Hypoesthesia, number of subjects (%) ([1]; single 400 mg, young): 0
- Influenza, number of subjects (%) ([1]; single 400 mg, young): 0
- Pain in extremity, number of subjects (%) ([1]; single 400 mg, young): 0
- Proteinuria, number of subjects (%) ([1]; single 400 mg, young): 0
- Subjects with any TEAEs, number of subjects (%) ([1]; single 400 mg, young): 0
- Syncope, number of subjects (%) ([1]; single 400 mg, young): 0
- overall safety and tolerability ([1]; single or multiple doses): generally well tolerated; also recorded: no remarkable or significant safety concerns; also recorded: safe and well tolerated
- variability (CV%) of AUCinf and Cmax (Single ascending dose; SAD): up to 55%
- dose proportionality of plasma exposure (AUC and Cmax) after a single dose (Single ascending dose; SAD, 10–400 mg): less than dose-proportional increase
- 24-hour recovery in urine (percent of dose) (Single ascending dose; SAD, all subjects): less than 1%
- AUCinf, geometric mean (CV%) (Single ascending dose; single 10 mg, young): 594.2 (24.4) ng·h/mL
- AUClast, geometric mean (CV%) (Single ascending dose; single 10 mg, young): 583.4 (24.5) ng·h/mL
- CL/F, geometric mean (CV%) (Single ascending dose; single 10 mg, young): 16,830 (24.4) mL/h
- Cmax, geometric mean (CV%) (Single ascending dose; single 10 mg, young): 244.1 (31.4) ng/mL
- Tmax, median (min–max) (Single ascending dose; single 10 mg, young): 1.50 (0.50–2.00) h
- t1/2, geometric mean (CV%) (Single ascending dose; single 10 mg, young): 1.786 (28.3) h
- tlag, median (min–max) (Single ascending dose; single 10 mg, young): 0.00 (0.00–0.25) h
- AUCinf, geometric mean (CV%) (Single ascending dose; single 30 mg, young): 1,731 (17.3) ng·h/mL
- AUClast, geometric mean (CV%) (Single ascending dose; single 30 mg, young): 1,705 (17.1) ng·h/mL
- CL/F, geometric mean (CV%) (Single ascending dose; single 30 mg, young): 17,340 (17.3) mL/h
- Cmax, geometric mean (CV%) (Single ascending dose; single 30 mg, young): 503.6 (28.0) ng/mL
- Tmax, median (min–max) (Single ascending dose; single 30 mg, young): 1.00 (0.50–2.00) h
- t1/2, geometric mean (CV%) (Single ascending dose; single 30 mg, young): 4.791 (25.0) h
- tlag, median (min–max) (Single ascending dose; single 30 mg, young): 0.00 (0.00–0.00) h
- AUCinf, geometric mean (CV%) (Single ascending dose; single 100 mg, young): 4,872 (30.8) ng·h/mL
- AUClast, geometric mean (CV%) (Single ascending dose; single 100 mg, young): 4,306 (31.1) ng·h/mL
- CL/F, geometric mean (CV%) (Single ascending dose; single 100 mg, young): 20,530 (30.8) mL/h
- Cmax, geometric mean (CV%) (Single ascending dose; single 100 mg, young): 1,152 (36.7) ng/mL
- Tmax, median (min–max) (Single ascending dose; single 100 mg, young): 2.00 (1.00–4.00) h
- t1/2, geometric mean (CV%) (Single ascending dose; single 100 mg, young): 9.159 (41.2) h
- tlag, median (min–max) (Single ascending dose; single 100 mg, young): 0.00 (0.00–0.00) h
- AUC higher in elderly than in young (Single ascending dose; single 200 mg): 49%
- Cmax, elderly compared with young (Single ascending dose; single 200 mg): similar
- t1/2 higher in elderly than in young (Single ascending dose; single 200 mg): 17%
- AUCinf, geometric mean (CV%) (Single ascending dose; single 200 mg, elderly): 10,970 (9.8) ng·h/mL
- AUClast, geometric mean (CV%) (Single ascending dose; single 200 mg, elderly): 10,840 (10.3) ng·h/mL
- CL/F, geometric mean (CV%) (Single ascending dose; single 200 mg, elderly): 18,230 (9.8) mL/h
- Cmax, geometric mean (CV%) (Single ascending dose; single 200 mg, elderly): 1,766 (26.0) ng/mL
- Tmax, median (min–max) (Single ascending dose; single 200 mg, elderly): 2.00 (1.0–4.00) h
- t1/2, geometric mean (CV%) (Single ascending dose; single 200 mg, elderly): 10.55 (28.5) h
- tlag, median (min–max) (Single ascending dose; single 200 mg, elderly): 0.00 (0.00–0.00) h
- AUCinf, geometric mean (CV%) (Single ascending dose; single 200 mg, young): 7,338 (51.9) ng·h/mL
- AUClast, geometric mean (CV%) (Single ascending dose; single 200 mg, young): 7,637 (47.7) ng·h/mL
- CL/F, geometric mean (CV%) (Single ascending dose; single 200 mg, young): 27,260 (51.9) mL/h
- Cmax, geometric mean (CV%) (Single ascending dose; single 200 mg, young): 1,879 (55.3) ng/mL
- Tmax, median (min–max) (Single ascending dose; single 200 mg, young): 2.00 (1.00–4.00) h
- t1/2, geometric mean (CV%) (Single ascending dose; single 200 mg, young): 9.010 (71.6) h
- tlag, median (min–max) (Single ascending dose; single 200 mg, young): 0.00 (0.00–0.25) h
- AUCinf, geometric mean (CV%) (Single ascending dose; single 400 mg, young): 12,640 (36.1) ng·h/mL
- AUClast, geometric mean (CV%) (Single ascending dose; single 400 mg, young): 12,210 (33.3) ng·h/mL
- CL/F, geometric mean (CV%) (Single ascending dose; single 400 mg, young): 31,650 (36.1) mL/h
- Cmax, geometric mean (CV%) (Single ascending dose; single 400 mg, young): 2,767 (43.4) ng/mL
- Tmax, median (min–max) (Single ascending dose; single 400 mg, young): 4.00 (2.00–4.00) h
- t1/2, geometric mean (CV%) (Single ascending dose; single 400 mg, young): 8.527 (63.2) h
- tlag, median (min–max) (Single ascending dose; single 400 mg, young): 0.00 (0.00–0.00) h
